Experimental data taken from ChEMBL document CHEMBL4033789, “Discovery of a New Four-Leaf Clover-Like Ligand as a Potent c-MYC Transcription Inhibitor Specifically Targeting the Promoter G-Quadruplex” (J Med Chem, 2018).
Active and inactive are the calls of the source. The rule behind the calls is not given here.

Columns and labels:
SiHa [1] = test: Antitumor activity against human SiHa cells xenografted in nude BALB/c mouse assessed as tumor growth inhibition at 20 mg,kg, ip administered every other day for 24 days; format: functional
Outline: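 BALB/c nude mice (5 weeks old) given 1×10^7 SiHa cells subcutaneously in right flank; at ~50 mm3 tumor volume, randomized (10 per group) and dosed intraperitoneally every other day for 24 days; controls got equal-volume saline. Caliper volume as 1/2 × length × width2; tumors weighed at end; inhibition rate = (1 − mean treated tumor weight/mean control tumor weight) × 100%.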

[2] = Stabilization of KRAS promoter G-quadruplex DNA (unknown origin) assessed as effect on melting temperature at 15 uM by circular dichroism spectroscopic assay; format: ADME
Outline: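 G-quadruplex at 3 µM, with or without 15 µM compound, in 10 mM Tris-HCl pH 7.2 containing 2 mM KCl; CD recorded every 5 °C from 25 to 95 °C at a heating rate of 1 °C/min.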

Huh-7 = test: Cytotoxicity against human Huh7 cells assessed as reduction in cell viability after 24 hrs by MTT assay; format: functional, cell-based; conditions: Huh-7, 24 h
Outline: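 Cells seeded at 5.0×10^3 per well, exposed to compound for 24 h; MTT (2.5 mg/mL) added for 4 h, formazan dissolved in DMSO, OD read at 570 nm. Triplicate; IC50 from curves of mean OD against concentration.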

[3] = Binding affinity to 1 uM KRAS promoter G-quadruplex DNA (unknown origin) at 1 uM after 1 min by fluorescence spectroscopic analysis; format: ADME
Outline: (§1)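 Fluorescence emission spectra of 1 µM compound mixed with 1 µM pre-annealed oligonucleotide (G-quadruplexes folded in 100 mM KCl by heating to 95 °C for 5 min, slow cooling), in Tris-HCl buffer.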

SiHa [4] = test: Cytotoxicity against human SiHa cells assessed as cell growth inhibition at 1.2 to 3 uM after 130 hrs by RTCA assay; format: functional, cell-based
Outline: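 Cells seeded at 2000 per well on impedance plates, settled 20 min at room temperature, profiled 24 h; medium then replaced with compound-containing medium and cells monitored to 130 h total. Cell index normalized to 1.0 at the time point just before compound addition.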

[5] = Binding affinity to 1 uM BCL2 promoter G-quadruplex DNA (unknown origin) at 1 uM after 1 min by fluorescence spectroscopic analysis; format: ADME; outline: as §1
[6] = Binding affinity to BCL2 promoter G-quadruplex DNA (unknown origin) after 1 min by fluorescence titration method; format: ADME
Outline: (§2)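 Oligonucleotide stock added stepwise to fixed-concentration compound in 10 mM Tris-HCl pH 7.2, 100 mM KCl; equilibrated ≥1 min after each addition, emission read with excitation at 350 nm. KD from fitting titration data to the Benesi–Hildebrand equation; 1:1 stoichiometry checked by Job plot.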

[7] = Stabilization of Bcl2 G-quadruplex DNA in human SiHa cells assessed as effect on Bcl2 mRNA level at 1.25 to 5 uM fter 6 hrs by RT-PCR method; format: ADME, cell-based
Outline: (§3)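 SiHa cells (2.0×10^5 per well) treated 6 h; total RNA (2 µg) reverse-transcribed with oligo dT18 and M-MLV at 42 °C for 1 h, 85 °C for 5 min; PCR: 95 °C 5 min, then 30 cycles of 95 °C 30 s, 58 °C 30 s, 72 °C 40 s; products checked on agarose gel.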

[8] = Binding affinity to up to 1 uM c-MYC promoter G-quadruplex pu22 DNA (unknown origin) after 1 min by fluorescence titration method; outline: as §2
SiHa [9] = test: Induction of cell cycle arrest in human SiHa cells assessed as upregulation of p27 protein levels after 24 hrs by Western blot analysis; format: functional, cell-based
Outline: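 SiHa cells (2.0×10^5 per well) treated 24 h, lysed at 4 °C for 30 min, supernatant cleared at 15,000 rpm; protein measured by BCA, 30 µg resolved on 10% SDS-PAGE, transferred to nitrocellulose, blocked in 5% milk/TBS-Tween 1 h, primary antibodies overnight at 4 °C, HRP secondaries 2 h at room temperature.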

Homo sapiens [10] = organism: Homo sapiens; test: Stabilization of c-Myc promoter G-quadruplex DNA in human CA46 cells assessed as downregulation of exon 1 transcriptional level at 1.25 to 5 uM after 6 hrs by RT-PCR analysis; format: cell-based
Outline: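 RAJI and CA46 cells treated 6 h over a concentration range; total RNA reverse-transcribed (oligo dT18, M-MLV, 42 °C 1 h then 85 °C 5 min); exon 1 and exon 2 amplified by real-time PCR with exon-specific primers, products run on 1% agarose gel; three repeats.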

[11] = Binding affinity to VEGF promoter G-quadruplex DNA (unknown origin) after 1 min by fluorescence titration method; format: ADME; outline: as §2
[12] = Stabilization of antiparallel HRAS G-quadruplex DNA (unknown origin) assessed as effect on melting temperature at 15 uM by circular dichroism spectroscopic assay; format: ADME
Outline: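 CD melting of 3 µM annealed G-quadruplex with or without 15 µM ligand in 10 mM Tris-HCl pH 7.2 with 2 mM KCl (50 mM KCl for htg22 and HRAS); read every 5 °C over 25–95 °C, heating 1 °C/min.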

SiHa [13] = test: Induction of apoptosis in human SiHa cells assessed as early apoptotic cells at 5 uM after 24 hrs by Annexin V-FITC/propidium iodide-staining based flow cytometric analysis; format: functional
Homo sapiens [14] = organism: Homo sapiens; test: Stabilization of c-Myc G-quadruplex DNA in human SiHa cells assessed as decrease in c-Myc protein expression at 1.25 to 5 uM after 24 hrs by Western blot method; format: cell-based
Outline: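 SiHa cells (2.0×10^5) exposed 24 h, lysed at 4 °C; 30 µg protein per lane on 10% SDS-PAGE, transferred to nitrocellulose, milk-blocked, primary antibody overnight at 4 °C, HRP secondary 2 h at room temperature.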

[15] = Stabilization of KRAS G-quadruplex DNA in human SiHa cells assessed as effect on […] mRNA level at 1.25 to 5 uM fter 6 hrs by RT-PCR method; format: ADME, cell-based; outline: as §3
[16] = Stabilization of c-Kit G-quadruplex DNA in human SiHa cells assessed as effect on c-Kit mRNA level at 1.25 to 5 uM fter 6 hrs by RT-PCR method; format: ADME, cell-based
Outline: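 SiHa cells (2.0×10^5) dosed 6 h; total RNA reverse-transcribed with oligo dT18 primer and M-MLV (42 °C 1 h, 85 °C 5 min); PCR 95 °C 5 min then 30 cycles (95 °C 30 s, 58 °C 30 s, 72 °C 40 s); products checked on agarose gel.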

Activity [2]: Not Active
Activity [3]: Not Active
Activity [5]: Not Active
Kd [6]: 800 nM
Activity [7]: Not Active
Kd [8]: 100 nM
Kd [11]: 900 nM
Activity [12]: Not Active
Activity [15]: Not Active
Activity [16]: Not Active
Structure (SMILES): CCn1c2ccccc2c2cc(-c3nc(-c4ccc(N5CCN(C)CC5)cc4)c(-c4ccc(N5CCN(C)CC5)cc4)n3-c3ccc(OC)cc3)ccc21
TGI (SiHa [1]): 69%
IC50 (Huh-7): 4100 nM
growth inhibition (GI) (SiHa [4]): Active
Activity (SiHa [9]): Dose-dependent effect
Activity (Homo sapiens [10]): Active
Activity (SiHa [13]): 22%
Activity (Homo sapiens [14]): Active
